This is an account of results in ChEMBL document CHEMBL3046760, “Preharvest L-arginine treatment induced postharvest disease resistance to Botrysis cinerea in tomato fruits” (2011).

In test [1] the test system is Botrytis cinerea. The experiment in a line: Induction of resistance to Botryotinia fuckeliana-induced tomato fruit Solanum lycopersicum cv. No. 4 Zhongshu gray mold disease assessed as inhibition of lession area at 1 mM injected near root area measured after 12 days relative to control. In kind it is functional. As to conditions: 288 h. An outline of the steps:
(§1)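 Plants received 5 mL of L-arginine (0.5, 1 or 5 mM) by injection at a cut near the root area, with distilled water as control; 30 plants per treatment. Green mature fruit were picked 0–12 days after treatment. Fruit were ethanol-sterilised and wounded at three equator sites, each receiving 10 μL of 2 × 10^5 conidia/mL. Fruit were kept at 25 °C, 90–95% RH. Incidence and lesion area (3.14 × (d/2)²) were scored at 4 days; three replicates.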

Test [2] deals with Botrytis cinerea. The experiment in a line: Effect on mycelial growth of Botryotinia fuckeliana relative to control. In kind it is functional, organism-based. In a few lines:
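Mycelial growth on PDA containing 1 mM L-arginine in the molten agar. A 7 mm B. cinerea disk was placed at the centre of a 90 mm dish and incubated at 25 °C. Colony diameter was read at 2, 3 and 4 days. Inhibition (%) = (control diameter − treated diameter)/(control diameter − 7 mm) × 100. Triplicate plates; the experiment was run twice.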

Test [3] deals with Botrytis cinerea. The experiment in a line: Induction of resistance to Botryotinia fuckeliana-induced tomato fruit Solanum lycopersicum cv. No. 4 Zhongshu gray mold disease assessed as disease incidence at 0.5 mM injected near root area measured after 12 days relative to control. The test is classed as functional, organism-based. In a few lines: as §1
The test system of test [4] is Botrytis cinerea. Nature of the test: Induction of resistance to Botryotinia fuckeliana-induced tomato fruit Solanum lycopersicum cv. No. 4 Zhongshu gray mold disease assessed as inhibition of lession area at 1 mM injected near root area measured after 3 days relative to control. In kind it is functional. As to conditions: 72 h. An outline of the steps: as §1
Test [5] has as its system Botrytis cinerea. Nature of the test: Induction of resistance to Botryotinia fuckeliana-induced tomato fruit Solanum lycopersicum cv. No. 4 Zhongshu gray mold disease assessed as disease incidence at 0.5 mM injected near root area measured after 6 days relative to control. The test is classed as functional. In a few lines:
as §1

Test [6] has as its system Solanum lycopersicum. The experiment in a line: Induction of resistance to Botrytis cinerea-induced Solanum lycopersicum (tomato) fruit Solanum lycopersicum cv. No. 4 Zhongshu gray mold disease assessed as induction of defensive enzyme chitinase activity at 1 mM preharvest treatment measured after 3 days relative to control. The test is classed as functional. In a few lines:
(§2)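 Plants received 1 mM L-arginine (5 mL) injected near the root, with a water control. Fruit mesocarp was extracted in phosphate pH 6.8 (PAL, PPO) or acetate pH 5 (CHI, GLU) buffer. Readouts: PAL, L-phenylalanine in borate pH 8.8, 30 °C 1 h, A290. PPO, 0.1 M catechol, ΔA420 over 3 min. CHI, colloidal chitin at 40 °C then snailase, A585. GLU, 0.4% laminarin at 37 °C 1 h, DNS, A500. Three replicates.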

In test [7] the test system is Botrytis cinerea. Nature of the test: Induction of resistance to Botryotinia fuckeliana-induced tomato fruit Solanum lycopersicum cv. No. 4 Zhongshu gray mold disease assessed as inhibition of lession area at 1 mM injected near root area measured after 9 days relative to control. The test is classed as functional. As to conditions: 216 h. An outline of the steps:
as §1

The test system of test [8] is Botrytis cinerea. The experiment in a line: Induction of resistance to Botryotinia fuckeliana-induced tomato fruit Solanum lycopersicum cv. No. 4 Zhongshu gray mold disease assessed as disease incidence at 1 mM injected near root area measured after 3 days relative to control. The test is classed as functional. An outline of the steps: as §1
The subject of test [9] is Solanum lycopersicum. The experiment in a line: Induction of resistance to Botrytis cinerea-induced Solanum lycopersicum (tomato) fruit Solanum lycopersicum cv. No. 4 Zhongshu gray mold disease assessed as induction of defensive enzyme phenylalanine ammonialyase activity at 1 mM preharvest treatment measured after 9 days relative to control. The test is classed as functional, organism-based. An outline of the steps:
as §2

The test system of test [10] is Solanum lycopersicum. Nature of the test: Induction of resistance to Botrytis cinerea-induced Solanum lycopersicum (tomato) fruit Solanum lycopersicum cv. No. 4 Zhongshu gray mold disease assessed as induction of defensive enzyme beta-1,3-glucanase activity at 1 mM preharvest treatment measured after 3 days relative to control. The test is classed as functional. An outline of the steps: as §2

The test system of test [11] is Solanum lycopersicum. The experiment in a line: Induction of resistance to Botrytis cinerea-induced Solanum lycopersicum (tomato) fruit Solanum lycopersicum cv. No. 4 Zhongshu gray mold disease assessed as induction of defensive enzyme beta-1,3-glucanase activity at 1 mM preharvest treatment measured after 9 days relative to control. The test is classed as functional. In a few lines:
as §2

The subject of test [12] is Botrytis cinerea. The experiment in a line: Induction of resistance to Botryotinia fuckeliana-induced tomato fruit Solanum lycopersicum cv. No. 4 Zhongshu gray mold disease assessed as inhibition of lession area at 1 mM injected near root area measured after 6 days relative to control. The test is classed as functional. As to conditions: 144 h. In a few lines:
as §1

The subject of test [13] is Botrytis cinerea. Nature of the test: Induction of resistance to Botryotinia fuckeliana-induced tomato fruit Solanum lycopersicum cv. No. 4 Zhongshu gray mold disease assessed as disease incidence at 5 mM injected near root area measured after 3 days relative to control. The test is classed as functional. In a few lines: as §1
Test [14] relates to Botrytis cinerea. The experiment in a line: Induction of resistance to Botryotinia fuckeliana-induced tomato fruit Solanum lycopersicum cv. No. 4 Zhongshu gray mold disease assessed as disease incidence at 1 mM injected near root area measured after 6 days relative to control. The test is classed as functional. An outline of the steps: as §1
Test [15] concerns Botrytis cinerea. The experiment in a line: Induction of resistance to Botryotinia fuckeliana-induced tomato fruit Solanum lycopersicum cv. No. 4 Zhongshu gray mold disease assessed as disease incidence at 0.5 mM injected near root area measured after 3 days relative to control. In kind it is functional. An outline of the steps:
as §1

Test [16] deals with Solanum lycopersicum. Nature of the test: Induction of resistance to Botrytis cinerea-induced Solanum lycopersicum (tomato) fruit Solanum lycopersicum cv. No. 4 Zhongshu gray mold disease assessed as increase in NO content at 1 mM preharvest treatment measured after 3 days relative to control. The test is classed as functional, organism-based. An outline of the steps: (§3)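 Plants received 1 mM L-arginine (5 mL) injected near the root, with a water control. Frozen fruit mesocarp was extracted in HEPES-KOH pH 7.6 buffer. For NO, extract was pretreated with catalase and SOD, oxyhemoglobin was added, and A550 was read at 37 °C against a buffer blank; results are given as μmol/g FW. NOS was measured by the hemoglobin assay on cytosolic/microsomal fractions. Three replicates.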

The subject of test [17] is Botrytis cinerea. Nature of the test: Induction of resistance to Botryotinia fuckeliana-induced tomato fruit Solanum lycopersicum cv. No. 4 Zhongshu gray mold disease assessed as disease incidence at 5 mM injected near root area measured after 12 days relative to control. In kind it is functional, organism-based. An outline of the steps: as §1
Test [18] has as its system Solanum lycopersicum. The experiment in a line: Induction of resistance to Botrytis cinerea-induced Solanum lycopersicum (tomato) fruit Solanum lycopersicum cv. No. 4 Zhongshu gray mold disease assessed as induction of total phenolics content at 1 mM preharvest treatment measured after 3 days relative to control. The test is classed as functional. An outline of the steps: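 Plants received 1 mM L-arginine (5 mL) injected near the root, with a water control. A685 was calibrated against […] and expressed as catechin equivalents (mg/100 g FW). Mean of three replicates.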

In test [19] the test system is Botrytis cinerea. Nature of the test: Induction of resistance to Botryotinia fuckeliana-induced tomato fruit Solanum lycopersicum cv. No. 4 Zhongshu gray mold disease assessed as disease incidence at 1 mM injected near root area measured after 12 days relative to control. The test is classed as functional, organism-based. In a few lines:
as §1

Test [20] has as its system Solanum lycopersicum. Nature of the test: Induction of resistance to Botrytis cinerea-induced Solanum lycopersicum (tomato) fruit Solanum lycopersicum cv. No. 4 Zhongshu gray mold disease assessed as increase in NOS activity at 1 mM preharvest treatment measured after 3 days relative to control. In kind it is functional, organism-based. In a few lines: as §3
Test [21] concerns Solanum lycopersicum. The experiment in a line: Induction of resistance to Botrytis cinerea-induced Solanum lycopersicum (tomato) fruit Solanum lycopersicum cv. No. 4 Zhongshu gray mold disease assessed as induction of defensive enzyme beta-1,3-glucanase activity at 1 mM preharvest treatment measured after 6 days relative to control. In kind it is functional. In a few lines:
as §2

Test [22] has as its system Solanum lycopersicum. The experiment in a line: Induction of resistance to Botrytis cinerea-induced Solanum lycopersicum (tomato) fruit Solanum lycopersicum cv. No. 4 Zhongshu gray mold disease assessed as induction of defensive enzyme polyphenoloxidase activity at 1 mM preharvest treatment measured after 3 days relative to control. The test is classed as functional, organism-based. In a few lines: as §2

Test [23] concerns Botrytis cinerea. The experiment in a line: Induction of resistance to Botryotinia fuckeliana-induced tomato fruit Solanum lycopersicum cv. No. 4 Zhongshu gray mold disease assessed as disease incidence at 5 mM injected near root area measured after 6 days relative to control. The test is classed as functional. An outline of the steps:
as §1

The source made the active and inactive calls. No cut-off for these calls is given here.

Broadly, the inhibition in vivo is the relative decrease from the control value, in per cent.

As to `N=C(N)NCCC[C@H](N)C(=O)O` [ARGININE], the inhibition in vivo at 1000 µM in [1] came out at 85%; in test [4], 86%; in test [7], 90%; in [12], 90%. Moreover, the outcome in test [2] was inactive. Moreover, the outcome in test [3], in test [9], in test [16], in test [17], in test [19] and in test [20] was Active. Also, the outcome in test [22] was Active. Further, the Activity is given as 31% in [5]; 16% in test [8]; 37% in test [13]; 18% in [14]; 29% in [15]; 38% in test [23]. The “fold change (FC)” value in test [6] worked out at 1.9; in test [10], 1.6; in test [11] it was 3.1; in test [18] it was 1.17; in test [21] it was 1.4.
